Results taken from ChEMBL document CHEMBL4152381, “Discovery of Benzoazepinequinoline (BAQ) Derivatives as Novel, Potent, Orally Bioavailable Respiratory Syncytial Virus Fusion Inhibitors” (J Med Chem, 2018).

What was measured:
[1] = Cytotoxicity against human Hep2 cells assessed as decrease in cell viability after 5 days by CCK8 assay; assay type: cell-based; conditions: HEp-2 cells
How it was run: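 Uninfected HEp-2 cells, seeded at 6000 per well, were cultured 5 days with serially diluted compound alongside the CPE assay. Viability was read by CCK-8, and CC50 was the concentration cytotoxic to 50% of cells.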

[2] = Therapeutic index, ratio of CC50 for human Hep2 cells to EC50 for inhibition of RSV long fusion protein assessed as protection against virus induced cytopathic effect in infected human Hep2 cells; assay type: toxicity, cell-based; conditions: HEp-2 cells, read-out: Ratio CC50/EC50
How it was run: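 Index computed as CC50/EC50. CC50 came from uninfected HEp-2 cells and EC50 from 50% reduction of RSV Long CPE in HEp-2 cells (MOI 0.02). Both assays ran 5 days with serially diluted compound and a CCK-8 viability read-out.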

[3] = Intrinsic clearance in rat liver microsomes; assay type: ADME, microsome; conditions: read-out: CLH
How it was run: (§1)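 Intrinsic clearance was measured in human, rat or mouse liver microsomes and reported as scaled clearance.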

[4] = Intrinsic clearance in mouse liver microsomes; assay type: ADME, microsome; conditions: read-out: CLH; how it was run: as §1
[5] = Intrinsic clearance in human liver microsomes; assay type: ADME, microsome; conditions: read-out: CLH; how it was run: as §1
[6] = Solubility of the compound by LYSA; assay type: physicochemical
How it was run: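 Solubility measured by lyophilization solubility assay (LYSA), reported in μg/mL.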

[7] = Drug metabolism in mouse liver microsomes assessed as dealkylation; assay type: ADME, microsome
[8] = Effective permeability of the compound by PAMPA; assay type: ADME; conditions: read-out: Peff
How it was run: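 Parallel artificial membrane permeability assay, with permeability reported in 10−6 cm/s.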

[9] = Drug metabolism in rat liver microsomes assessed as dealkylation; assay type: ADME, microsome
[10] = Drug metabolism in mouse liver microsomes assessed as oxidation; assay type: ADME, microsome
[11] = Volume of distribution at steady state in Wistar-Han rat at 2 mg/kg, iv after 15 mins to 24 hrs by LC/MS/MS analysis; assay type: ADME, organism-based; conditions: in vivo, read-out: Vdss
How it was run: (§2)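 Single-dose PK in male Wistar rats at 2 mg/kg iv and 10 mg/kg po. Plasma clearance, Vss, iv half-life, AUC and oral bioavailability were derived.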

[12] = Half life in Wistar-Han rat at 2 mg/kg, iv by LC/MS/MS analysis; assay type: ADME, organism-based; conditions: in vivo; how it was run: as §2
[13] = AUC (0 to infinity) in Wistar-Han rat at 2 mg/kg, iv after 15 mins to 24 hrs by LC/MS/MS analysis; assay type: ADME, organism-based; set-up: dose 2 mg/kg, route intravenous, time infinity; conditions: in vivo
[14] = Oral bioavailability in Wistar-Han rat at 10 mg/kg after 15 mins to 24 hrs by LC/MS/MS analysis; assay type: ADME, organism-based; conditions: in vivo; how it was run: as §2
[15] = Clearance in Wistar-Han rat at 2 mg/kg, iv after 15 mins to 24 hrs by LC/MS/MS analysis; assay type: ADME, organism-based; conditions: in vivo; how it was run: as §2
[16] = Drug metabolism in rat liver microsomes assessed as oxidation; assay type: ADME, microsome
[17] = AUC (0 to infinity) in Wistar-Han rat at 10 mg/kg, po after 15 mins to 24 hrs by LC/MS/MS analysis; assay type: ADME, organism-based; set-up: dose 10 mg/kg, time infinity, route oral; conditions: in vivo

Row | SMILES | CC50 at 120 h [1] | selectivity ratio [2] | other results
1 | NCCCCNc1cc(N2CCc3ccccc3C2)nc2ccccc12 | 7.4 µM |  | 
2 | NCCNc1cc(N2CCCc3ccccc3C2)nc2cc(Cl)ccc12 | 7.5 µM | 2 | 
3 | CC(O)CNc1cc(N2CCc3ccccc3C2)nc2ccccc12 (configuration not stated) | 89 µM |  | 
4 | NCCNc1cc(N2CCCc3ccccc3C2)nc2ccc(C(F)(F)F)cc12 | 6.7 µM | 6 | 
5 | NCCNc1cc(N2CCS(=O)(=O)c3ccccc3C2)nc2ccccc12 | 94 µM | 8540 | CLint scaled [3]: 3 mL/min/kg
6 | NCC(O)CNc1cc(N2CCCc3ccccc3C2)nc2ccccc12 (configuration not stated) | 21 µM | 95 | 
7 | Cc1ccc2nc(N3CCCc4cc(F)ccc4C3)cc(NCCN)c2c1 | > 3.2 µM | > 7 | CLint scaled [4]: 31 mL/min/kg; CLint scaled [3]: 33 mL/min/kg; CLint scaled [5]: 8 mL/min/kg
8 | NCC(O)CNc1cc(N2CCc3ccccc3C2)nc2ccccc12 (configuration not stated) | 21 µM | 95 | 
9 | Cc1ccc2nc(N3CCS(=O)(=O)c4ccccc4C3)cc(NCCCCCN)c2c1 | 21 µM | 778 | 
10 | Cc1ccc2nc(N3CCS(=O)(=O)c4ccccc4C3)cc(NCCCCN)c2c1 | 92 µM | 13100 | 
11 | NCCNc1cc(N2CCCc3ccccc3C2)nc2ccccc12 | 23 µM | 115 | solubility [6]: > 460 µg/mL; CLint scaled [4]: 19 mL/min/kg; Drug metabolism [7]: Metabolite_Detected; Papp [8]: 0.99 ×10⁻⁶ cm/s; Drug metabolism [9]: Metabolite_Detected; CLint scaled [3]: 23 mL/min/kg; Drug metabolism [10]: Metabolite_Detected; Vd [11]: 73 to 106 L/kg; half-life [12]: 12 h; AUC(0-inf) [13]: 324 ng·h/mL; bioavailability [14]: 32%; CLint scaled [5]: 10 mL/min/kg; clearance [15]: 89 to 106 mL/min/kg; Drug metabolism [16]: Metabolite_Detected; AUC(0-inf) [17]: 510 ng·h/mL
12 | Cc1ccc2nc(N3CCNc4ccccc4C3)cc(NCCN)c2c1 | 12 µM | 52 | CLint scaled [4]: 19 mL/min/kg; CLint scaled [3]: 43 mL/min/kg; CLint scaled [5]: 5 mL/min/kg
13 | NCCCNc1cc(N2CCc3ccccc3C2)nc2ccccc12 | 8.4 µM | 1 | 
14 | Cc1ccc2nc(N3CCCc4ccccc4C3)cc(NCCN)c2c1 | 9.4 µM | 129 | 
15 | CS(=O)(=O)c1ccc2nc(N3CCCc4ccccc4C3)cc(NCCN)c2c1 | 13 µM | 2 | 
16 | NCCNc1cc(N2CCCc3ccccc3C2)nc2cccc(Cl)c12 | 23 µM | 3 | 
